Measured values pooled from the literature.
Each line is one published result; the experiments were not run side by side. pEC50, pIC50: −log10 of the molar value.
Cell line: K562
Observed: cell growth or viability

SMILES | test | setting | endpoint | value
CCN(CC)CCNC(=O)c1ccc(-c2nc3ccc4[nH]ncc4c3c3c2CCCC3)cc1 | resazurin | 72 h | GI50 | 3.6 µM
Nc1ccccc1NC(=O)c1ccc(Cn2cnc3c(Nc4ccc(Br)cc4F)ncnc32)cc1 | MTT | 72 h | pIC50 | 4.52
N#Cc1ccc(-c2cc(COc3cc(=O)oc4ccccc34)on2)cc1 | MTS | 72 h | pIC50 | < 4.00
Cc1n[nH]c2ccc3nc(-c4ccc(C(=O)N(C)CCN(C)C)cn4)c4c(c3c12)CCCCC4 | resazurin | 72 h | GI50 | > 10 µM
O=C(Nc1ccc(OC(F)(F)Cl)cc1)c1cnc(N2CC[C@@H](O)C2)c(-c2cc[nH]n2)c1 | ATP luminescence | 72 h | pEC50 | 8.30
C=C(NC(=O)C(=C)NC(=O)c1csc(C2=N[C@@H]3c4csc(n4)[C@H]4NC(=O)c5csc(n5)[C@H]([C@](C)(O)[C@@H](C)O)NC(=O)[C@H]5CSC(=N5)/C(=C/C)NC(=O)[C@H]([C@@H](C)O)NC(=O)c5csc(n5)[C@]3(CC2)NC(=O)[C@H](C)NC(=O)C(=C)NC(=O)[C@H](C)NC(=O)[C@H]([C@@H](C)CC)N[C@@H]2C=Cc3c([C@H](C)O)cc(nc3[C@H]2O)C(=O)O[C@@H]4C)n1)C(N)=O |  |  | pEC50 | 6.22
FC(F)(F)c1cc(OCc2cc(-c3ccccn3)no2)c2ccccc2n1 | MTS | 72 h | pIC50 | < 4.00
CN(C)CCNC(=O)c1ccc(-c2nc3ccc4[nH]ncc4c3c3c2CC(C)(C)CC3)cc1 | resazurin | 72 h | GI50 | 3.7 µM
FC(F)(F)c1cc(OCc2cc(-c3ccccc3)no2)c2ccccc2n1 | MTS | 72 h | pIC50 | < 4.00
Nc1ccccc1NC(=O)c1ccc(Cn2cnc3c(Nc4ccc(Cl)cc4)ncnc32)cc1 | MTT | 72 h | pIC50 | 4.76
O=c1cc(OCc2cc(-c3ccccn3)no2)c2ccccc2o1 | MTS | 72 h | pIC50 | < 4.00
O=C(c1ccc(/C=C/c2n[nH]c3ccccc23)cc1)N1CCNCC1 |  |  | GI50 | ~0.4 µM
Cc1nc(Nc2ncc(C(=O)Nc3c(C)cccc3Cl)s2)cc(N2CC[C@H](O)C2)n1 | ATP luminescence | 10 µM, 72 h | inhibition | 90%
O=C(NC1CC1)c1ccc(-c2nc3ccc4[nH]ncc4c3c3c2CCCC3)cc1 | resazurin | 72 h | GI50 | 4.1 µM
